Reference: ChEMBL document CHEMBL1158705, “Dihydrochalcones from the leaves of Pieris japonica” (2005)

Tests used:
[1] = Inhibition of LPS-induced mouse B cells proliferation assessed as [3H]TdR incorporation at 0.1 uM […]; type: functional
Procedure, shortened: (§1)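 Mouse spleen cells (4 × 10^6/well) were cultured with test compound plus a selective stimulus: concanavalin A at 5 µg/mL for T cells, or E. coli LPS for B cells. Incubation was 48 h at 37 °C in 5% CO2, with a 0.25 µCi/well 3H-thymidine pulse over the final 6 h. Incorporated radioactivity was read by liquid scintillation, as the mean of triplicates, with Student t-test versus control.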

[2] = Inhibition of LPS-induced mouse B cells proliferation assessed as [3H]TdR incorporation at 1 uM […]; type: functional; procedure, shortened: as §1
[3] = Inhibition of concanavalin A-induced mouse T cells proliferation assessed as [3H]TdR incorporation at 10 uM […]; type: functional, T-cell; procedure, shortened: as §1
[4] = Inhibition of LPS-induced mouse B cells proliferation assessed as [3H]TdR incorporation at 10 uM […]; type: functional; procedure, shortened: as §1
[5] = Inhibition of concanavalin A-induced mouse T cells proliferation assessed as [3H]TdR incorporation at 1 uM […]; type: functional, T-cell; procedure, shortened: as §1
[6] = Inhibition of concanavalin A-induced mouse T cells proliferation assessed as [3H]TdR incorporation at 0.1 uM […]; type: functional, T-cell; procedure, shortened: as §1

SMILES | Activity [1] [cpm] | Activity [2] [cpm] | Activity [3] [cpm] | Activity [4] [cpm] | Activity [5] [cpm] | Activity [6] [cpm]
COc1c(O[C@@H]2O[C@H](CO)[C@@H](O)[C@H](O)[C@H]2O)cc(C(=O)CCc2ccc(O)cc2)cc1O[C@@H]1O[C@H](CO)[C@@H](O)[C@H](O)[C@H]1O | 30900 | 22800 | 74100 | 24600 | 74100 | 84800
COc1cc(O)c(C(=O)CCc2ccc(O)c(O)c2)c(O[C@@H]2O[C@H](CO)[C@@H](O)[C@H](O)[C@H]2O)c1 | 22200 | 22100 | 33000 | 24000 | 71400 | 66700
COc1cc(O)c(C(=O)CCc2ccc(O)cc2)c(O[C@@H]2O[C@H](CO)[C@@H](O)C(=O)[C@H]2O)c1 | 34200 | 35000 | 32000 | 16400 | 26700 | 38300
COc1cc(O)c(C(=O)CCc2ccc(O)cc2)c(O[C@@H]2O[C@H](CO)[C@@H](O)[C@H](O)[C@H]2OC(C)=O)c1 | 46600 | 45000 | 70100 | 29800 | 81600 | 83300
COc1cc(O)c(C(=O)CCc2ccc(O)cc2)c(O)c1 [ASEBOGENIN] | 32500 | 28300 | 58400 | 34100 | 80300 | 79300
COc1cc(O)c(C(=O)CCc2ccc(O)cc2)c(O[C@@H]2O[C@H](CO)[C@@H](O)[C@H](O)[C@H]2O)c1 [ASEBOTIN] | 47400 | 40700 | 79600 | 35200 | 87200 | 89800
O=C(CCc1ccc(O)cc1)c1c(O)cc(O)cc1O [PHLORETIN] | 32700 | 29300 | 69400 | 30700 | 75700 | 63900
O=C(CCc1ccc(O)cc1)c1c(O)cc(O)cc1O[C@@H]1O[C@H](CO)[C@@H](O)[C@H](O)[C@H]1O [PHLORIZIN] | 33000 | 32400 | 33000 | 30500 | 35500 | 36100
COc1cc(O)c(C(=O)CCc2ccc(O)cc2)c(O)c1Cc1c(OC)cc(O)c(C(=O)CCc2ccc(O)cc2)c1O [PIEROTIN A] | 38100 | 32700 | 22600 | 36500 | 75000 | 75400
COc1cc(O)c(C(=O)CCc2ccc(O)cc2)c2oc3cc(O)c(O)cc3c12 [PIEROTIN B] | 22800 | 28600 | 10800 | 3940 | 59000 | 76200
